{"source": "the RNAGym collection of RNA variant scans (doi:10.1126/science.aae0568)", "parents": {"B1": {"name": "tRNA (parent)", "chain": "GUUCCGUUGGCGUAAUGGUAACGCGUCUCCCUCCUAAGGAGAAGACUGCGGGUUCGAGUCCCGUACGGAACG"}}, "note": "Variants at the floor of the assay were thinned out.", "data": [{"variants_of": "B1", "assay": "yeast fitness relative to wild type (ratio to wild type); higher = fitter; tRNA-Arg(CCU), competitive growth, 37 C, YPD", "procedure,_shortened": "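For this measurement, the tRNA-Arg(CCU) gene was varied by chemical synthesis at a 3% per-site mutation rate across 69 sites, and each variant was placed at the native genomic locus in Saccharomyces cerevisiae. The pooled strains went through a 24-hour competition in YPD at 37°C in six parallel replicates, with amplicons from start and end populations read by 100-nucleotide paired-end sequencing. Darwinian fitness relative to wild type followed from the change in each genotype's frequency. Genotypes needed ≥ 100 starting reads, and estimates < 0.5 were set to 0.5.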", "values": [{"variant": "GUUCCAUUGGCGUAAUGGUAACGCGUCUCCCUCCUAAGGAGAAGACUGCGGGUUCGAGUCCUGUAAGGAACG", "yeast fitness": 0.548}, {"variant": "GUUCCAUUAGCGUAAUGGUAACGCGUCUCCCUCCUCUGGAGAAGACUGCGAGUUCGAGUCCGGUACGGAACG", "yeast fitness": "≤ 0.5"}, {"variant": "GUUCCAUUAGCGUAAUGGUAAUGCGUCUCGCUCCUAAGGAGAAGACUGCGGGUUCGAGUCCCGUACGGAACG", "yeast fitness": "≤ 0.5"}, {"variant": "GUUCCAUUCGCGUCAUGGUAACGCGUAUCCUUCAUAAGGAGCAGAGUGCGGGUUCGAGUCCCGUACGGAACG", "yeast fitness": "≤ 0.5"}, {"variant": "GUUCCAUUCGGGUAAUGGUAACGCGUCUCCCUCUUAAGGAGAAGACUGCGGGUUCGAGACCCGUACGGCACG", "yeast fitness": "≤ 0.5"}, {"variant": "GUUCCAUUCGGGUAAUGGUAACGCAUCUCCCUCUUAAGGAGAAGACUGCGGGUUCGAGUCCCGUACGAAACG", "yeast fitness": "≤ 0.5"}, {"variant": "GUUCCAUUCGCGUAAUGGUAACGUGUCUCGAUCCUAAGGAGAGGACUGCGGGUUCGAGUCCCGUCCGGAACG", "yeast fitness": "≤ 0.5"}, {"variant": "GUUCCAUUCGCGUAAUGGUAACGCGUCUCCCUCCUAAGGAGAACACUGCGGGUUCGAGUCCCGUAUGGAACG", "yeast fitness": "≤ 0.5"}, {"variant": "GUUCCAUUGACGUAAUGGUAACGCGAUUACCUCCUAAGGAGAAGACUGCGGGUUCGAGUCCCGUGCGCAACG", "yeast fitness": "≤ 0.5"}, {"variant": "GUUCCAUUGCCGUAAUGGUAACGCGUCUUCCUCCUAAGGAGAAGACUGCGGGUUCGAGUCAUGUUCGGCACG", "yeast fitness": "≤ 0.5"}, {"variant": "GUUCCAUUGCCGUAAUGGUAACGCGUCUCCCUCUUAAGGCGAAGACUGCGGGUUCGAGUCCCGUACGGAACG", "yeast fitness": "≤ 0.5"}, {"variant": "GUUCCAUUGGCAUAAUGGUGAGGCGACUCCCUCCUAAGGAGAAGACUCCGGGUUCGAGUCCCGUUCGGAACG", "yeast fitness": "≤ 0.5"}, {"variant": "GUUCCAUUGGCAUAAUGGUAAAGCGUCUCCCUCCUAAGGAGAAGACUGCGGGUUCGAGUCCCGUACGGAACG", "yeast fitness": 0.603}, {"variant": "GUUCCAUUGGCCUAACGGUAUCGCGUCUCCCUCCUAAGGAGAAGACUGCGGGUUCGAGUCCCCUACAGAACG", "yeast fitness": "≤ 0.5"}, {"variant": "GUUCCAUUGGCGUAAUAGUAACGCGUCUCCCUCCUAACGAGAAGACUGCGGGUUCGAGUCCCGUACGGAACG", "yeast fitness": 0.708}, {"variant": "GUUCCAUUGGCGUAAUAGUAACGCGUCUCCCCCCUAAGGAGAAGACUGCGGGUUCGAGUCCCGUACGGAACG", "yeast fitness": "≤ 0.5"}, {"variant": "GUUCCAUUGGCGUAAUCGUAACGCGUCUCCAUCCUUAGGAGAAGACUGCGGGUUCGAGUCCCGUACGGAACG", "yeast fitness": 0.53}, {"variant": "GUUCCAUUGGCGUAAUCGUAACGCGUCUCCAUCCUUAGGAGAAGACUGCGGGUUCAAGUCCCGUACGGAACG", "yeast fitness": 0.632}, {"variant": "GUUCCAUUGGCGUAAUGAUAAUGCGUCUCCCUCCUAAGGAGAAGACUGCGGGUUCGAGUCCCGUACGGAACG", "yeast fitness": 0.6}, {"variant": "GUUCCAUUGGCGUAAUGCUAACGCGUCUCCCUCCUACGGAGAAGACUGCGGGUUCGAGUGCCGUGCGGAACG", "yeast fitness": "≤ 0.5"}, {"variant": "GUUCCAUUGGCGUAAUGCUAAGGCGUCUCCCUCCUAAGGAGAAGACUGCGGGUUCGAGUCCCGUCCGGAACG", "yeast fitness": "≤ 0.5"}, {"variant": "GUUCCAUUGGCGUAAUGCUAACGCGUCUCCCUCCUAAGGAGAAGACUGUGGGUUCGAGUCGCGUACGGAACG", "yeast fitness": "≤ 0.5"}, {"variant": "GUUCCAUUGGCGUAAUGGUAACCCGUCUCCCUCCUAAGGAGAAGACUGGGGGGUCGGGUCUCGUACGGAACG", "yeast fitness": "≤ 0.5"}, {"variant": "GUUCCAUUGGCGUAAUGGUAACCCGUCUCCCUCCUAAGGAGAAGACUGCGGGUUCGAGUACCGUACGGAACG", "yeast fitness": 0.573}, {"variant": "GUUCCAUUGGCGUAAUGGUAACGCAUCUCCCUCCUAAGGAGAAGACUGCGGGUUCGAGUCCCGUACGGAACG", "yeast fitness": 0.859}, {"variant": "GUUCCAUUGGCGUAAUGGUAACGCAUCUCCCUCCUAAGGAGAAGUCUGCGGGUUCGAGUCCAGUACGGAACG", "yeast fitness": "≤ 0.5"}, {"variant": "GUUCCAUUGGCGUAAUGGUAACGCCUCUCCCUCCUAAGGAGAAGACUCCGGGUUCGAGUCCCGUACGGAACG", "yeast fitness": 0.654}, {"variant": "GUUCCAUUGGCGUAAUGGUAACGCGUCUCCCUCCUAAGCAGAAGACUGCGGGUUCGAGUCCCAUACGGAACG", "yeast fitness": "≤ 0.5"}, {"variant": "GUUCCAUUGGCGUAAUGGUAACGCGUCUCCCUCCUAAGUAGAAGACUGCGGGUUCGAGUCCCGUACGGAACG", "yeast fitness": 0.79}, {"variant": "GUUCCAUUGGCGUAAUGGUAACGCGUCUCCCUCCUAAGGAGAAAACUGCGGGUUCGAGUCCCGUACGGCACG", "yeast fitness": 0.576}, {"variant": "GUUCCAUUGGCGUAAUGGUAACGCGUCUCCCUCCUAAGGAGAAAAAUGCGGAUUCGAGUCCCGUAUGGAACG", "yeast fitness": 0.526}, {"variant": "GUUCCAUUGGCGUAAUGGUAACGCGUCUCCCUCCUAAGGAGAAAACUGCGGGUUCAAGUCCCGUACGGAACG", "yeast fitness": 0.649}, {"variant": "GUUCCAUUGGCGUAAUGGUAACGCGUCUCCCUCCUAAGGAGAAAACUGCGGGUUCGAGACCCGUACGGUACG", "yeast fitness": "≤ 0.5"}, {"variant": "GUUCCAUUGGCGUAAUGGUAACGCGUCUCCCUCCUAAGGAGAAGACUCCGGGUUCGAGUCCCGUACGGAACG", "yeast fitness": 0.884}, {"variant": "GUUCCAUUGGCGUAAUGGUAACGCGUCUCCCUCCUAAGGAGAAGACUCCGGGUUCGAAUCCCGUACGGAACG", "yeast fitness": 0.57}, {"variant": "GUUCCAUUGGCGUAAUGGUAACGCGUCUCCCUCCUAAGGAGAAGACUGCAGGUUCGAGUACCGUACGUAACG", "yeast fitness": "≤ 0.5"}, {"variant": "GUUCCAUUGGCGUAAUGGUAACGCGUCUCCCUCCUAAGGAGAAGACUGCGAGUUCGAGUCCUGUACGGAACG", "yeast fitness": 0.643}, {"variant": "GUUCCAUUGGCGUAAUGGUAACGCGUCUCCCUCCUAAGGAGAAGACUGCGGCUUCGAGUCCCGUACGGAACG", "yeast fitness": 0.635}]}]}
